Data: the M2OR odorant receptor database

Assays:
Settings in all cases: stereoisomer not certain
OR1A1 (Homo sapiens) = target: T1, OR1A1 (Homo sapiens) (UniProt Q9P1Q5)
T1 sequence (whole entry): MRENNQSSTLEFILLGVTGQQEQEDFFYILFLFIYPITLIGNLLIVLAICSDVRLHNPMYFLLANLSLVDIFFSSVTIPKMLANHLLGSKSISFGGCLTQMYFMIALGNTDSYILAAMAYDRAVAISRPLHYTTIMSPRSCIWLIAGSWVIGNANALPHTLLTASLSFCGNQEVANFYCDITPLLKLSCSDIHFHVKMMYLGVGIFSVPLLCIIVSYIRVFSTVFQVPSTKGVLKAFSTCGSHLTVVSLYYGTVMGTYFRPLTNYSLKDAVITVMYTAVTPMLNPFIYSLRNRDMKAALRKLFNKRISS
In short: (§1)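 Values were gathered from published papers (main text and supplementary material), with extra details requested from the original authors when needed, and checked for typos and inconsistencies. Each receptor–molecule pair is called responsive (active) if the original authors judged the measured signal statistically different from baseline, and non-responsive (inactive) otherwise. Assay methods varied by source, often transient mammalian cell-line luciferase assays. Recorded details include cell line, G-protein, co-transfected protein and tags.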

OR13H1 (Homo sapiens) = target: T2, OR13H1 (Homo sapiens) (UniProt Q8NG92)
T2 sequence (whole entry): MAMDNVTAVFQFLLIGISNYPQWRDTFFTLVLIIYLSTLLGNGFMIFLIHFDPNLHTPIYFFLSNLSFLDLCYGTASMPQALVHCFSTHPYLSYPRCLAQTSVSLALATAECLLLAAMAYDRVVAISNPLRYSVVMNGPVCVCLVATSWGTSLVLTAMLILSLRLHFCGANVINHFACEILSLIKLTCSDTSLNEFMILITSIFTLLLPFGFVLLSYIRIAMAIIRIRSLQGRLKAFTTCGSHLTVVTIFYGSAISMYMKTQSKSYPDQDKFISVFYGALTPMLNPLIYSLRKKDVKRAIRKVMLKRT
In short: as §1

OR13J1 (Homo sapiens) = target: T3, OR13J1 (Homo sapiens) (UniProt Q8NGT2)
T3 sequence (whole entry): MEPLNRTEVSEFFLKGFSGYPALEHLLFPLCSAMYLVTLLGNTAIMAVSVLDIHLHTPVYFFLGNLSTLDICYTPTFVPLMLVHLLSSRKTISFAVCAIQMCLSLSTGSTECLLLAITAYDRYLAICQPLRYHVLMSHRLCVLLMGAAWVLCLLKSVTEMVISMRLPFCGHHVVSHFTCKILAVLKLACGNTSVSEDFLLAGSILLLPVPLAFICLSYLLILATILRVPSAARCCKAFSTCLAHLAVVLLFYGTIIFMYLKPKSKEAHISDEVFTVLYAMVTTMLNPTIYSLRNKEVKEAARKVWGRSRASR
In short: as §1

OR14A16 (Homo sapiens) = target: T4, OR14A16 (Homo sapiens) (UniProt Q8NHC5)
T4 sequence (whole entry): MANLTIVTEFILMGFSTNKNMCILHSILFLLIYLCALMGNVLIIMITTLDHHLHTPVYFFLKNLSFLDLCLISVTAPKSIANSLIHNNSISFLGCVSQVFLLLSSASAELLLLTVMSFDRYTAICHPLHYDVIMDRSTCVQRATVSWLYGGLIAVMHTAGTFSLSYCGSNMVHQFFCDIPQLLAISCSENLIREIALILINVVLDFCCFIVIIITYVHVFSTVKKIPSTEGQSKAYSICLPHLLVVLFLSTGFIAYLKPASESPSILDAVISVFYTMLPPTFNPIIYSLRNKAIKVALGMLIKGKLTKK
In short: as §1

OR14A2 (Homo sapiens) = target: T5, OR14A2 (Homo sapiens) (UniProt Q96R54)
T5 sequence (whole entry): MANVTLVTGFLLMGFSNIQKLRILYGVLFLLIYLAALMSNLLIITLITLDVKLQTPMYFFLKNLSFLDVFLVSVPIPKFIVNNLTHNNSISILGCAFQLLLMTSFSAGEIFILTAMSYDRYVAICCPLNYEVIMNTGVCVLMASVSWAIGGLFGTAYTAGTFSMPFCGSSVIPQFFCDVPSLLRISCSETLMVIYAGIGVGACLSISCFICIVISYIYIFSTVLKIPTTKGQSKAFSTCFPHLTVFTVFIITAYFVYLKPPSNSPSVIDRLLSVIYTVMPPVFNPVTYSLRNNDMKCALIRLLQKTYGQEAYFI
In short: as §1

OR14C36 (Homo sapiens) = target: T6, OR14C36 (Homo sapiens) (UniProt Q8NHC7)
T6 sequence (whole entry): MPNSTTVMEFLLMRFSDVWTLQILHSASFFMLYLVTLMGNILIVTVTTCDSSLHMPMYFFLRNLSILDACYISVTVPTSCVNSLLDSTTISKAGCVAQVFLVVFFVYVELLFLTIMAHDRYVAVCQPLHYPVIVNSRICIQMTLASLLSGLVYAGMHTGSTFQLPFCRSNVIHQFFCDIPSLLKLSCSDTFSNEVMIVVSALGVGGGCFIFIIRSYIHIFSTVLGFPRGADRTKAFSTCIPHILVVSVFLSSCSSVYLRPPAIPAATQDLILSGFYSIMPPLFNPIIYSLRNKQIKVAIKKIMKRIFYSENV
In short: as §1

OR14I1 (Homo sapiens) = target: T7, OR14I1 (Homo sapiens) (UniProt A6ND48)
T7 sequence (whole entry): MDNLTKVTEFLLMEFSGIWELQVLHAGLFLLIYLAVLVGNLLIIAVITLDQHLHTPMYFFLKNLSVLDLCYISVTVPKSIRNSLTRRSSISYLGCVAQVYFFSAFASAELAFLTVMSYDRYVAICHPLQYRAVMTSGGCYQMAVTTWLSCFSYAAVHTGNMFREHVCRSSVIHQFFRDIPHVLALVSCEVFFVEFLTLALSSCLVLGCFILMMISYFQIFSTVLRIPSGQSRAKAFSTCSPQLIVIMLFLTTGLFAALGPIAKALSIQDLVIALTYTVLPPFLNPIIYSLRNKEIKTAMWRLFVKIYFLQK
In short: as §1

OR14J1 (Homo sapiens) = target: T8, OR14J1 (Homo sapiens) (UniProt Q9UGF5)
T8 sequence (whole entry): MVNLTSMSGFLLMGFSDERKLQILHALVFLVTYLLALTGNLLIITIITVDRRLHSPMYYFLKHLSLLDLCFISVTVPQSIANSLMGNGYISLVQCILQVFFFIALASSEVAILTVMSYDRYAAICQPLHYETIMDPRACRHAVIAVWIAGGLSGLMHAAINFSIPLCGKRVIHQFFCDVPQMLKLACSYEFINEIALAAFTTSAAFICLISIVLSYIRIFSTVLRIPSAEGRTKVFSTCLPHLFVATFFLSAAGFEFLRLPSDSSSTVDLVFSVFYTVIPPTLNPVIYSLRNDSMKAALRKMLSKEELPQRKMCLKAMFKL
In short: as §1

OR14K1 (Homo sapiens) = target: T9, OR14K1 (Homo sapiens) (UniProt Q8NGZ2)
T9 sequence (whole entry): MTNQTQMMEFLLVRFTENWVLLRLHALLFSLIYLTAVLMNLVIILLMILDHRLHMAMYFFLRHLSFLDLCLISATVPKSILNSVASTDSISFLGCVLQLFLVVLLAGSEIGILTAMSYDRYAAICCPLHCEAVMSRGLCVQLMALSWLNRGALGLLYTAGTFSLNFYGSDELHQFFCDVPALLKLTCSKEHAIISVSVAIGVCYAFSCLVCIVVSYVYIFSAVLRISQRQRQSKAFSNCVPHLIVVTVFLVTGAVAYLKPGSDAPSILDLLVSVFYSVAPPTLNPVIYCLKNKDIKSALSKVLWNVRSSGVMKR
In short: as §1

OR1A1 A154T N155S = system: OR1A1 A154T N155S
In short: as §1

[1] = system: OR1A1 G108A N109K A154T N155S
In short: as §1

OR1A1 G108A N109K = system: OR1A1 G108A N109K
In short: as §1

OR1A1 G108A = system: OR1A1 G108A
Chain of OR1A1 G108A (as listed by the source, stated change not applied): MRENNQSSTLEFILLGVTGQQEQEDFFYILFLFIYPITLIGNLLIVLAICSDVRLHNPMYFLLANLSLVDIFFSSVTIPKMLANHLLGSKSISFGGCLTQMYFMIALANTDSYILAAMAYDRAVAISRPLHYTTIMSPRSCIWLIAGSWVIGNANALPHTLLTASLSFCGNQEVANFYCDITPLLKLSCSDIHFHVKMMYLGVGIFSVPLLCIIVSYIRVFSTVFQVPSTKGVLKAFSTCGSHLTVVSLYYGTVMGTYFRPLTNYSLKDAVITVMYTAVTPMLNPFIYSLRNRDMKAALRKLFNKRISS
In short: as §1

OR1A1 I114T = system: OR1A1 I114T
Chain of OR1A1 I114T (as listed by the source, stated change not applied): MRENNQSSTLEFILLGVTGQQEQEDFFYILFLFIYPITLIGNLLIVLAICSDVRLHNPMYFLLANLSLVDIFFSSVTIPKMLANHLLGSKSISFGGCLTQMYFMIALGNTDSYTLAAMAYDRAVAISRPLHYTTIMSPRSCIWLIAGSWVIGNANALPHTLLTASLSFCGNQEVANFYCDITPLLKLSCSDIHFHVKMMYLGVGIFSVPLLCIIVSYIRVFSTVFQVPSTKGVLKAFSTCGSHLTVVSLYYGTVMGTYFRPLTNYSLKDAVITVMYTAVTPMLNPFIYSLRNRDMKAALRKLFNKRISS
In short: as §1

OR1A1 I205V = system: OR1A1 I205V
Chain of OR1A1 I205V (as listed by the source, stated change not applied): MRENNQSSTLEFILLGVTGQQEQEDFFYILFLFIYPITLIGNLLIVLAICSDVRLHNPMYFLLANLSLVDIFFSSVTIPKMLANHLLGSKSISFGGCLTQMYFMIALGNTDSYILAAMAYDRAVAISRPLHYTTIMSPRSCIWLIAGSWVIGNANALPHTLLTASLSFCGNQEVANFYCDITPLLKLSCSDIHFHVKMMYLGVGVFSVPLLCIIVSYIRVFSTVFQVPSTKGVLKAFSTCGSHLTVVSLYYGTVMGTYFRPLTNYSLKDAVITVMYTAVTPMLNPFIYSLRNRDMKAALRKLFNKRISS
In short: as §1

OR1A1 N109K = system: OR1A1 N109K
Chain of OR1A1 N109K (as listed by the source, stated change not applied): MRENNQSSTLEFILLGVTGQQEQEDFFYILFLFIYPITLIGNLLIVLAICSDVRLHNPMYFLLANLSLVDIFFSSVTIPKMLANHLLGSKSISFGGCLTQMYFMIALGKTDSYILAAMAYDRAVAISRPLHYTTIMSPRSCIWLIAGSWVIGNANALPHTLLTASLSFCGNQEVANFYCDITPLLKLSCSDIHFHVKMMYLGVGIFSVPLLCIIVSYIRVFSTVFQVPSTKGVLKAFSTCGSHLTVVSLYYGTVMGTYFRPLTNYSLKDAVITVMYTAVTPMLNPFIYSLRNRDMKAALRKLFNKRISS
In short: as §1

OR1A1 T110A = system: OR1A1 T110A
Chain of OR1A1 T110A (as listed by the source, stated change not applied): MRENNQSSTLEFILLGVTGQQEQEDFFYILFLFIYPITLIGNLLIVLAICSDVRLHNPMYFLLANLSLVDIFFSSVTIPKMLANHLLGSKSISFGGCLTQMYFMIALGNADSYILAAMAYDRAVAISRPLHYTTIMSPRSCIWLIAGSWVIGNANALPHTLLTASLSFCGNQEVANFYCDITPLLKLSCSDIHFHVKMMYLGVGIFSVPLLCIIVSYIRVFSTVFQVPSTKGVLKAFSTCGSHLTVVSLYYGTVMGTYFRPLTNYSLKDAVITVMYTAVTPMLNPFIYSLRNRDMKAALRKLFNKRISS
In short: as §1

OR1A1 T277V = system: OR1A1 T277V
Chain of OR1A1 T277V (as listed by the source, stated change not applied): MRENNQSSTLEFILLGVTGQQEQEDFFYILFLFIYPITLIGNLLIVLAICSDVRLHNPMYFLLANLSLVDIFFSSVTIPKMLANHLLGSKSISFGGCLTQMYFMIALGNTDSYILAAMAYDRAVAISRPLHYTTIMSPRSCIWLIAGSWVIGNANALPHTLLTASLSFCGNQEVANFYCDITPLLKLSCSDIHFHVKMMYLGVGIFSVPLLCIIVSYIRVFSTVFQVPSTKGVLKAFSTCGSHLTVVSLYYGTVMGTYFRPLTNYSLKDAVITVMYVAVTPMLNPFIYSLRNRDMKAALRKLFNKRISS
In short: as §1

OR1A1 T99M = system: OR1A1 T99M
Chain of OR1A1 T99M (as listed by the source, stated change not applied): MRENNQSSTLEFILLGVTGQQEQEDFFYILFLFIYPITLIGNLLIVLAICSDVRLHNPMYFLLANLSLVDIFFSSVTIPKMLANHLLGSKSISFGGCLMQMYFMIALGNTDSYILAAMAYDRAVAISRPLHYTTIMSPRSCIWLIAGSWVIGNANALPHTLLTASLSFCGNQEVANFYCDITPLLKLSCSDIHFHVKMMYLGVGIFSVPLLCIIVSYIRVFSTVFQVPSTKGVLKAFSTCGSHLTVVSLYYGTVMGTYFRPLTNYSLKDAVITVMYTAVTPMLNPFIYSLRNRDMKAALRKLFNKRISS
In short: as §1

OR1A1 V254T = system: OR1A1 V254T
Chain of OR1A1 V254T (as listed by the source, stated change not applied): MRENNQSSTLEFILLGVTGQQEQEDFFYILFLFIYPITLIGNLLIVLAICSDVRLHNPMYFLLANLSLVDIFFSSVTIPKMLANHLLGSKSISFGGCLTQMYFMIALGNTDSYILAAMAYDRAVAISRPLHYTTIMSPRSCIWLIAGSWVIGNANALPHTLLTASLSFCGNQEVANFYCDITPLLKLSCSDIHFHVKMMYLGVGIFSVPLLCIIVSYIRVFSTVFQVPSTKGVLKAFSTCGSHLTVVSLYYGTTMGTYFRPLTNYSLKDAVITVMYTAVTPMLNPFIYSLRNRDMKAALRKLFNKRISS
In short: as §1

Measured: odorant receptor agonist call

CC1CCC(C(C)C)C(=O)C1 (centres undefined)
active: OR1A1 (Homo sapiens)

CCCC(=O)C(C)=O
inactive: OR1A1 (Homo sapiens)

CC(=O)c1c(C)c([N+](=O)[O-])c(C(C)(C)C)c([N+](=O)[O-])c1C
inactive: OR13H1 (Homo sapiens) | OR13J1 (Homo sapiens) | OR14A16 (Homo sapiens) | OR14A2 (Homo sapiens) | OR14C36 (Homo sapiens) | OR14I1 (Homo sapiens) | OR14J1 (Homo sapiens) | OR14K1 (Homo sapiens) | OR1A1 (Homo sapiens)

CC=CC(=O)C1=C(C)CCCC1(C)C
inactive: OR1A1 (Homo sapiens)

CCCC(S)CCOC(C)=O (centres undefined)
inactive: OR13H1 (Homo sapiens) | OR13J1 (Homo sapiens) | OR14A16 (Homo sapiens) | OR14A2 (Homo sapiens) | OR14C36 (Homo sapiens) | OR14I1 (Homo sapiens) | OR14J1 (Homo sapiens) | OR14K1 (Homo sapiens)
active: OR1A1 (Homo sapiens)

COc1ccccc1
inactive: OR1A1 (Homo sapiens)

Cc1cccc(C)c1O
inactive: OR1A1 (Homo sapiens)

CCCCCC(=O)OCC
active: OR1A1 (Homo sapiens)

CCC1OC(=O)C(O)=C1C (centres undefined)
inactive: OR13H1 (Homo sapiens) | OR13J1 (Homo sapiens) | OR14A16 (Homo sapiens) | OR14A2 (Homo sapiens) | OR14C36 (Homo sapiens) | OR14I1 (Homo sapiens) | OR14J1 (Homo sapiens) | OR14K1 (Homo sapiens) | OR1A1 (Homo sapiens)

CCCCC(S)C(C)CO (centres undefined)
inactive: OR13H1 (Homo sapiens) | OR13J1 (Homo sapiens) | OR14A16 (Homo sapiens) | OR14A2 (Homo sapiens) | OR14C36 (Homo sapiens) | OR14I1 (Homo sapiens) | OR14J1 (Homo sapiens) | OR14K1 (Homo sapiens) | OR1A1 (Homo sapiens)

CCCCCC1CCCC(=O)O1 (centres undefined)
inactive: OR1A1 (Homo sapiens)

CC1=NC(C)C(C)S1 (centres undefined)
inactive: OR13H1 (Homo sapiens) | OR13J1 (Homo sapiens) | OR14A16 (Homo sapiens) | OR14A2 (Homo sapiens) | OR14C36 (Homo sapiens) | OR14I1 (Homo sapiens) | OR14J1 (Homo sapiens) | OR14K1 (Homo sapiens) | OR1A1 (Homo sapiens)

CC(C)CCCCCCCCCCC=O
inactive: OR1A1 (Homo sapiens)

CCCCCCCC=CC=CC=O
inactive: OR1A1 (Homo sapiens)

CCOC(=O)C1CCCCC1
active: OR1A1 (Homo sapiens)

CCCCCCC=CCCC=O
inactive: OR13H1 (Homo sapiens) | OR13J1 (Homo sapiens) | OR14A16 (Homo sapiens) | OR14A2 (Homo sapiens) | OR14C36 (Homo sapiens) | OR14I1 (Homo sapiens) | OR14J1 (Homo sapiens) | OR14K1 (Homo sapiens) | OR1A1 (Homo sapiens)

CC1=C(O)C(=O)C(C)O1 (centres undefined)
inactive: OR13H1 (Homo sapiens) | OR13J1 (Homo sapiens) | OR14A16 (Homo sapiens) | OR14A2 (Homo sapiens) | OR14C36 (Homo sapiens) | OR14I1 (Homo sapiens) | OR14J1 (Homo sapiens) | OR14K1 (Homo sapiens) | OR1A1 (Homo sapiens)

CC(C)=CCCC(C)CCO (centres undefined)
active: OR1A1 A154T N155S | OR1A1 I114T | OR1A1 I205V | OR1A1 T110A | OR1A1 T277V | OR1A1 T99M | OR1A1 V254T
inactive: [1] | OR1A1 G108A N109K | OR1A1 G108A | OR1A1 N109K
